pIC50: −log10 of the molar value. Calls of active or inactive are those of the source. The calls are words filed in the database; no cut-off is given here.
Tests used:
Jurkat [1] = assay: Cytotoxicity against human Jurkat T cells assessed as decrease in cell viability after 24 hrs by flow cytometric analysis; assay type: functional, cell-based
In short: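 Jurkat cultures kept in exponential growth (split every third day to 1 × 10^5 cells/ml) were treated for one cell cycle (24 h) at graded concentrations. Viability was read right after treatment by flow cytometry after 5 min propidium iodide-based stain at room temperature. IC50 was interpolated from the dose-response curve; ≥3 independent experiments, mean ± SEM.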

Jurkat [2] = assay: Cytotoxicity against human Jurkat T cells assessed as necrotic cells at 0.1 to 16 uM after 72 hrs by flow cytometric analysis; assay type: functional, cell-based
In short: (§1)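 After 72 h exposure of Jurkat cells, 2 × 10^4 cells were stained with an Annexin V-PE/7-AAD cocktail for 20 min at room temperature in the dark. Necrotic cells were scored by flow cytometry.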

Jurkat [3] = assay: Cytotoxicity against human Jurkat T cells assessed as necrotic cells at 1 uM after 72 hrs by flow cytometric analysis; assay type: functional; in short: as §1
Jurkat [4] = assay: Ratio IC50 for sulforaphane to compound for human Jurkat T cells; assay type: functional
Jurkat [5] = assay: Induction of apoptosis in human Jurkat T cells assessed as increase in phosphatidylserine level after 24 hrs by flow cytometric analysis; assay type: functional, cell-based
Jurkat [6] = assay: Induction of apoptosis in human Jurkat T cells assessed as increase in phosphatidylserine level at 0.5 to 4 uM after 24 hrs by flow cytometric analysis; assay type: functional, cell-based
Jurkat [7] = assay: Induction of apoptosis in human Jurkat T cells assessed as increase in necrotic cells at 4 uM after 24 hrs by 7-AA staining-based flow cytometric analysis; assay type: functional, cell-based
Jurkat [8] = assay: Induction of apoptosis in human Jurkat T cells assessed as decrease in membrane potential at 1 uM after 24 hrs by JC-1 staining-based flow cytometric analysis; assay type: functional; design: scale not given: the % may be the effect or the level left
Jurkat [9] = assay: Induction of apoptosis in human Jurkat T cells assessed as decrease in membrane potential at 0.75 uM after 24 hrs by JC-1 staining-based flow cytometric analysis; assay type: functional; design: scale not given: the % may be the effect or the level left
Jurkat [10] = assay: Induction of apoptosis in human Jurkat T cells assessed as decrease in membrane potential at 2 uM after 24 hrs by JC-1 staining-based flow cytometric analysis; assay type: functional; design: scale not given: the % may be the effect or the level left
Jurkat [11] = assay: Induction of apoptosis in human Jurkat T cells assessed as decrease in membrane potential after 24 hrs by JC-1 staining-based flow cytometric analysis; assay type: functional, cell-based
Jurkat [12] = assay: Growth inhibition in human Jurkat T cells assessed as suppression into cell cycle progression at 2 uM after 24 hrs by flow cytometric analysis; assay type: functional
In short: (§2)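 Jurkat cells were treated 24 h at graded concentrations, and cell growth inhibition was measured by flow cytometry. Mean ± SEM of at least three independent experiments.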

Jurkat [13] = assay: Growth inhibition in human Jurkat T cells assessed as suppression into cell cycle progression at 4 uM after 24 hrs by flow cytometric analysis; assay type: functional; conditions: read-out: GI; in short: as §2
Jurkat [14] = assay: Growth inhibition in human Jurkat T cells assessed as suppression into cell cycle progression at 8 uM after 24 hrs by flow cytometric analysis; assay type: functional; conditions: read-out: GI; in short: as §2
Jurkat [15] = assay: Cell cycle arrest in human Jurkat T cells assessed as accumulation at G1 phase at 0.5 to 1 uM after 24 hrs by flow cytometric analysis (reference value: 63%); assay type: functional
In short: (§3)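 Jurkat cells exposed 24 h to a range of concentrations, fixed in ice-cold ethanol, stained with propidium iodide-containing cell cycle reagent for 30 min at room temperature in the dark; G1, S and G2/M fractions from flow cytometry. Mean ± SEM of four independent experiments.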

Jurkat [16] = assay: Cell cycle arrest in human Jurkat T cells assessed as accumulation at S phase at 0.5 to 1 uM after 24 hrs by flow cytometric analysis (reference value: 20%); assay type: functional; in short: as §3
Jurkat [17] = assay: Cell cycle arrest in human Jurkat T cells assessed as accumulation at G2/M phase at 0.5 to 1 uM after 24 hrs by flow cytometric analysis; assay type: functional, cell-based; in short: as §3
Jurkat [18] = assay: Induction of apoptosis in human Jurkat T cells assessed as decrease in membrane potential at 0.5 to 2 uM after 24 hrs by JC-1 staining-based flow cytometric analysis; assay type: functional, cell-based
Jurkat [19] = assay: Induction of apoptosis in human Jurkat T cells assessed as caspase 8 activation after 24 hrs by FAM-LETD-FMK staining-based flow cytometric analysis
Jurkat [20] = assay: Induction of apoptosis in human Jurkat T cells assessed as caspase 8 activation at 0.5 to 2 uM after 24 hrs by FAM-LETD-FMK staining-based flow cytometric analysis
Jurkat [21] = assay: Induction of apoptosis in human Jurkat T cells assessed as increase in phosphatidylserine level at 0.25 to 1.5 uM after 24 hrs by flow cytometric analysis; assay type: functional, cell-based
Jurkat [22] = assay: Induction of apoptosis in human Jurkat T cells assessed as increase in necrotic cells at 1.5 uM after 24 hrs by 7-AA staining-based flow cytometric analysis; assay type: functional, cell-based
Jurkat [23] = assay: Induction of apoptosis in human Jurkat T cells assessed as decrease in membrane potential at 0.5 uM after 24 hrs by JC-1 staining-based flow cytometric analysis; assay type: functional; design: scale not given: the % may be the effect or the level left
Jurkat [24] = assay: Growth inhibition in human Jurkat T cells assessed as suppression into cell cycle progression at 1 uM after 24 hrs by flow cytometric analysis; assay type: functional; conditions: read-out: GI; in short: as §2
Jurkat [25] = assay: Growth inhibition in human Jurkat T cells assessed as suppression into cell cycle progression at 1.5 uM after 24 hrs by flow cytometric analysis; assay type: functional; conditions: read-out: GI; in short: as §2
Jurkat [26] = assay: Growth inhibition in human Jurkat T cells assessed as suppression into cell cycle progression at 3 uM after 24 hrs by flow cytometric analysis; assay type: functional; conditions: read-out: GI; in short: as §2
Jurkat [27] = assay: Cell cycle arrest in human Jurkat T cells assessed as accumulation at G1 phase at 0.25 to 0.5 uM after 24 hrs by flow cytometric analysis (reference value: 58%); assay type: functional; in short: as §3
Jurkat [28] = assay: Cell cycle arrest in human Jurkat T cells assessed as accumulation at S phase at 0.25 to 0.5 uM after 24 hrs by flow cytometric analysis; assay type: functional, cell-based; in short: as §3
Jurkat [29] = assay: Cell cycle arrest in human Jurkat T cells assessed as accumulation at G2/M phase at 0.25 to 0.5 uM after 24 hrs by flow cytometric analysis; assay type: functional, cell-based; in short: as §3
Jurkat [30] = assay: Induction of apoptosis in human Jurkat T cells assessed as decrease in membrane potential at 0.25 to 1 uM after 24 hrs by JC-1 staining-based flow cytometric analysis; assay type: functional, cell-based
Jurkat [31] = assay: Induction of apoptosis in human Jurkat T cells assessed as caspase 8 activation at 0.25 to 1 uM after 24 hrs by FAM-LETD-FMK staining-based flow cytometric analysis
Jurkat [32] = assay: Induction of apoptosis in human Jurkat T cells assessed as increase in phosphatidylserine level at 0.25 to 1 uM after 24 hrs by flow cytometric analysis; assay type: functional, cell-based
Jurkat [33] = assay: Induction of apoptosis in human Jurkat T cells assessed as increase in necrotic cells at 1 uM after 24 hrs by 7-AA staining-based flow cytometric analysis; assay type: functional, cell-based
Jurkat [34] = assay: Growth inhibition in human Jurkat T cells assessed as suppression into cell cycle progression at 0.75 uM after 24 hrs by flow cytometric analysis; assay type: functional; conditions: read-out: GI; in short: as §2
Jurkat [35] = assay: Cell cycle arrest in human Jurkat T cells assessed as accumulation at G1 phase at 0.25 to 0.5 uM after 24 hrs by flow cytometric analysis (reference value: 56%); assay type: functional; in short: as §3
Jurkat [36] = assay: Cell cycle arrest in human Jurkat T cells assessed as accumulation at S phase at 0.25 to 0.5 uM after 24 hrs by flow cytometric analysis (reference value: 21%); assay type: functional; in short: as §3
Jurkat [37] = assay: Cell cycle arrest in human Jurkat T cells assessed as accumulation at G2/M phase at 0.25 to 0.5 uM after 24 hrs by flow cytometric analysis (reference value: 29%); assay type: functional; in short: as §3
Jurkat [38] = assay: Induction of apoptosis in human Jurkat T cells assessed as decrease in membrane potential at 0.25 to 0.75 uM after 24 hrs by JC-1 staining-based flow cytometric analysis; assay type: functional, cell-based
Jurkat [39] = assay: Induction of apoptosis in human Jurkat T cells assessed as caspase 8 activation at 0.25 to 0.75 uM after 24 hrs by FAM-LETD-FMK staining-based flow cytometric analysis
Jurkat [40] = assay: Induction of apoptosis in human Jurkat T cells assessed as increase in apoptotic cells at 0.75 uM after 24 hrs by 7-AA staining-based flow cytometric analysis relative to sulforaphane
Jurkat [41] = assay: Induction of apoptosis in human Jurkat T cells assessed as increase in phosphatidylserine level at 2 uM after 24 hrs by flow cytometric analysis; assay type: functional, cell-based
In short: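 Jurkat T leukemia cells were exposed for 24 h. Aliquots of 2 × 10^4 cells were then stained with Guava Nexin Reagent, which contains Annexin V-PE for phosphatidylserine exposure and 7-AAD for membrane-permeable, necrotic cells. Staining ran 20 min at room temperature in the dark, followed by flow cytometry. Data are mean ± SEM of at least three independent experiments. Friedman test, Dunn's post test.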

## CN(C)CCN1C(=O)c2ccc3c4c(ccc(c24)C1=O)C(=O)N(CCN=C=S)C3=O
Jurkat [1]
  Activity: Dose-dependent effect
  pIC50: 5.72
Jurkat [2]
  Activity: Active
Jurkat [3]
  Activity: 100%
Jurkat [4]
  Ratio IC50: 8
Jurkat [5]
  Activity: Dose-dependent effect
Jurkat [6]
  Activity: Active
Jurkat [7]
  Activity: Active
Jurkat [8]
  Activity: 53%
Jurkat [9]
  Activity: 100%
Jurkat [10]
  Activity: 100%
Jurkat [11]
  Activity: Dose-dependent effect
Jurkat [12]; read-out: GI
  inhibition of growth at 2 µM: 30%
Jurkat [13]
  inhibition of growth at 4 µM: 40%
Jurkat [14]
  inhibition of growth at 8 µM: 90%
Jurkat [15]
  Activity: 68%
Jurkat [16]
  Activity: 15%
Jurkat [17]
  Activity: inactive
Jurkat [18]
  Activity: Active
Jurkat [19]
  Activity: Dose-dependent effect
Jurkat [20]
  Activity: 56%

## C[S+]([O-])CCCCN=C=S (stereo unspecified) [SULFORAPHANE]
Jurkat [1]
  pIC50: 4.82

## O=C1c2ccc3c4c(ccc(c24)C(=O)N1CCN=C=S)C(=O)N(CCN=C=S)C3=O
Jurkat [1]
  Activity: Dose-dependent effect
  pIC50: 6.05
Jurkat [2]
  Activity: Active
Jurkat [3]
  Activity: 100%
Jurkat [4]
  Ratio IC50: 17
Jurkat [5]
  Activity: Dose-dependent effect
Jurkat [21]
  Activity: Active
Jurkat [22]
  Activity: Active
Jurkat [23]
  Activity: 50.6%
Jurkat [9]
  Activity: 100%
Jurkat [10]
  Activity: 100%
Jurkat [11]
  Activity: Dose-dependent effect
Jurkat [24]
  inhibition of growth at 1 µM: 40%
Jurkat [25]
  inhibition of growth at 1.5 µM: 58%
Jurkat [26]
  inhibition of growth at 3 µM: 94%
Jurkat [27]
  Activity: 68%
Jurkat [28]
  Activity: Active
Jurkat [29]
  Activity: Active
Jurkat [30]
  Activity: Active
Jurkat [19]
  Activity: Dose-dependent effect
Jurkat [31]
  Activity: 66%

## O=C1c2ccc3c4c(ccc(c24)C(=O)N1CCCN=C=S)C(=O)N(CCCN=C=S)C3=O
Jurkat [1]
  Activity: Dose-dependent effect
  pIC50: 6.37
Jurkat [2]
  Activity: Active
Jurkat [3]
  Activity: 100%
Jurkat [4]
  Ratio IC50: 35
Jurkat [5]
  Activity: Dose-dependent effect
Jurkat [32]
  Activity: Active
Jurkat [33]
  Activity: Active
Jurkat [23]
  Activity: 47.1%
Jurkat [9]
  Activity: 100%
Jurkat [10]
  Activity: 100%
Jurkat [11]
  Activity: Dose-dependent effect
Jurkat [34]
  inhibition of growth at 0.75 µM: 30%
Jurkat [24]
  inhibition of growth at 1 µM: 65%
Jurkat [12]
  growth inhibition (GI): Active
Jurkat [35]
  Activity: 68%
Jurkat [36]
  Activity: 13%
Jurkat [37]
  Activity: 22%
Jurkat [38]
  Activity: Active
Jurkat [19]
  Activity: Dose-dependent effect
Jurkat [39]
  Activity: 68%
Jurkat [40]
  fold change (FC): 40

## CC[C@@]1(O)C(=O)OCc2c1cc1n(c2=O)Cc2cc3ccccc3nc2-1
Jurkat [41]
  Activity: Active

From ChEMBL document CHEMBL1938388, “Design, synthesis and biological evaluation of new naphtalene diimides bearing isothiocyanate functionality” (Eur J Med Chem, 2012)
